Screening results: PubChem BioAssay, NMMLSC
This is a sample that favours compounds with a hit; in the whole collection about 0.9% have one here.
RGS4-Gao reg: modulators of RGS4 binding to Galphao, primary screen, biochemical, multiplexed bead flow cytometry; Guanine nucleotide-binding protein G(o) subunit alpha (Homo sapiens), P09471; actives lie on both sides; binding response (% of control), % at 10 µM; 220,000 compounds, 0.33% hits; AID 1415, 2008; in the data active = binding response below about 49% or above about 150%; inactive = in between;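 note: fluorescent Galphao activated with aluminum fluoride binding bead-coupled RGS4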
Target sequence (P09471 whole entry, looked up): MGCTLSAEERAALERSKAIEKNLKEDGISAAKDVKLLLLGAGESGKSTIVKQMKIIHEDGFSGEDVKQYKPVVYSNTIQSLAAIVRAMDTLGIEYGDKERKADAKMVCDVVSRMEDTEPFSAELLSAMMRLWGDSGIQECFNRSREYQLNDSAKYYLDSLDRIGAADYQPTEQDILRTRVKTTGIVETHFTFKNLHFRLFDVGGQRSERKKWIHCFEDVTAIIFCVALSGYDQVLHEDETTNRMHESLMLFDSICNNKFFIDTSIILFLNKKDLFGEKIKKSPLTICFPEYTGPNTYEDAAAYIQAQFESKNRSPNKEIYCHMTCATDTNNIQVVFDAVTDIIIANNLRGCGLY
RGS16-Gao: modulators of RGS16 binding to Galphao, primary screen, biochemical, human proteins, multiplexed bead flow cytometry; bead-based flow cytometry RGS16-Galphao binding, fluorescence; actives lie on both sides; binding response (% of control), % at 10 µM; AID 1441, 2008; 220,000 compounds, 0.38% hits;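 note: Galphao activated by GDP with aluminum fluoride before binding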
Target sequence (O15492 whole entry, looked up): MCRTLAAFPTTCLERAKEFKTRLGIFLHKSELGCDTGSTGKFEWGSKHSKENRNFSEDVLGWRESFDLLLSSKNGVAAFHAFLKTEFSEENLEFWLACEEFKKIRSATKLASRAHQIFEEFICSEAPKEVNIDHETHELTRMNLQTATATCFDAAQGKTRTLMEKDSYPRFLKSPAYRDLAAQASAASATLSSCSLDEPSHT
Target sequence (P09471 whole entry, looked up): as the sequence (P09471 whole entry, looked up) above
RGS7-Gao: RGS7-Galphao binding modulators, primary screen, biochemical, multiplexed bead flow cytometry | Guanine nucleotide-binding protein G(o) subunit alpha (Homo sapiens), P09471 | actives lie on both sides | binding response (% of control), % at 10 µM | 220,000 compounds, 0.35% hits | AID 1439, 2008; in the data active = binding response below about 49% or above about 150%; inconclusive = no clear call, values can overlap the other calls; inactive = in between;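 note: fluorescent Galphao held in activated GDP-AlF4 state binding bead-coupled RGS7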
ABCG2 block: ABCG2 efflux pump inhibitors, primary screen, multiplex with ABCB1, IgMXP3 cells, flow cytometry | Broad substrate specificity ATP-binding cassette transporter ABCG2 (Homo sapiens), Q9UNQ0 | JC-1 efflux | inhibition, % at 6.6 µM | 190,000 compounds, 0.1% hits | AID 1325, 2008;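 active = inhibition above 80%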;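 note: 0% = DMSO and 100% = nicardipine control wells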
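Read-out basis: Efflux inhibition in percent versus controls | Test system: ABCG2 IgMXP3 and barcoded ABCB1 CCRF-Adr cell mix | Quantity: 3 million cells/mL in well | Schedule: 10 min at 25 °C | Control set: Nicardipine as high control, DMSO as low control | Reagent: JC-1 as fluorescent efflux pump substrate | Signal: Flow cytometry of retained JC-1 fluorescence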
RGS8-Gao reg: RGS8-Galphao binding modulators, primary screen, biochemical, multiplexed bead flow cytometry | response (percent of control binding), % at 10 µM | actives lie on both sides | 220,000 compounds, 0.34% hits | Guanine nucleotide-binding protein G(o) subunit alpha (Homo sapiens), P09471; in the data active = response below about 60% or above about 140%; inactive = in between;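 note: Galphao activated as the GDP aluminium fluoride complex binding bead-coupled RGS8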
ABCB1 block: ABCB1 efflux pump inhibitors, primary screen, cell-based, multiplex, flow cytometry, ABCG2 counter-screen; ATP-dependent translocase ABCB1 (Homo sapiens), P08183; CCRF-Adr cells, JC-1 efflux; inhibition, % at 6.6 µM; 190,000 compounds, 0.067% hits; AID 1326, 2008; in the data active = inhibition above about 40%;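 note: 0% = vehicle and 100% = reference inhibitor; higher value means more JC-1 retained so stronger ABCB1 efflux block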
RGS-Gao: modulators of RGS–Galpha-o binding, primary screen, biochemical, multiplexed beads, flow cytometry, RGS4/7/8/16/19; shares compounds with RGS16-Gao; multiplexed bead flow cytometry; RGS4–Galpha-o binding response, % at 10 µM; 1,600 compounds, 99% hits; AID 1504, 2009;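 note: fluorescently labeled Galpha-o bound to GDP with aluminium fluoride binding biotinylated RGS beads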
Avidin counter: disruption of biotin probe capture by avidin, counter-screen for RGS protein interaction modulators, biochemical, flow cytometry, bead-based; shares compounds with RGS16-Gao; streptavidin beads, fluorescein-biotin binding; inhibition, % at 10 µM; 1,700 tested, under 10 active; AID 1783, 2009;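 active = inhibition above 50%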;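 note: median green fluorescence of gated singlet beads compared with DMSO control wells; 0% = DMSO wells and 100% = complete loss of bead fluorescence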
RGS8-Gao confirm: RGS8-Galphao binding modulators, confirmation, biochemical, multiplexed bead flow cytometry, single concentration; bead-based flow cytometry RGS8-Galphao binding, fluorescence; actives lie on both sides; AID 1836, 2009; shares compounds with RGS16-Gao; binding response (% of control), % at 10 µM; 1,700 compounds, 3% hits; in the data active = binding response below about 72% or above about 130%; inactive = in between;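 note: Galphao activated as GDP AlF4 complex before binding bead RGS8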
RGS7-Gao confirm: RGS7-Galphao binding modulators, confirmation, biochemical, multiplexed bead flow cytometry, single concentration; shares compounds with RGS16-Gao; bead-based flow cytometry RGS7-Galphao binding; actives lie on both sides; response (percent of control binding), % at 10 µM; 1,700 compounds, 7.8% hits; AID 1837, 2009; in the data active = response below about 75% or above about 130%; inactive = in between;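 note: fluorescent Galphao activated with GDP and aluminum fluoride binding bead-coupled RGS7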
RGS16-Gao conf: modulators of RGS16-Galphao protein binding, confirmation, biochemical, single concentration, multiplexed bead flow cytometry; response (% of control binding), % at 10 µM; shares compounds with RGS16-Gao; bead-based flow cytometry; actives lie on both sides; AID 1838, 2009; 1,700 compounds, 4% hits; in the data active = response below about 74% or above about 130%; inactive = in between;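 note: Galphao activated as the GDP aluminium fluoride complex binding bead-coupled RGS16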
RGS4-Gao confirm: modulators of RGS4-Galphao protein binding, confirmation, biochemical, single concentration, multiplexed bead flow cytometry; shares compounds with RGS16-Gao; actives lie on both sides; binding response (% of control), % at 10 µM; 1,700 compounds, 4% hits; in the data active = binding response below about 74% or above about 130%; inactive = in between
RGS19-Gao conf: regulators of RGS19-Galphao binding, confirmation, biochemical, single point, multiplexed bead flow cytometry; shares compounds with RGS16-Gao; bead-based flow cytometry RGS19-Galphao binding; actives lie on both sides; response (percent of control binding), % at 10 µM; 1,700 compounds, 5% hits; AID 1841, 2009; in the data active = response below about 50% or above about 160%; inactive = in between;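 note: 100% = no compound control and 0% = blank background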
Numbers without * were called inactive; ? = inconclusive; · = no result given; [ ] = remark or other dose. Unless noted, the rule behind the calls is not given here.

SMILES | RGS4-Gao reg | RGS16-Gao | RGS7-Gao | ABCG2 block | RGS8-Gao reg | ABCB1 block | RGS-Gao | Avidin counter | RGS8-Gao confirm | RGS7-Gao confirm | RGS16-Gao conf | RGS4-Gao confirm | RGS19-Gao conf
CCC1CCC2(CC1)NC(CO)(CO)CO2 (configuration not stated) | 115 | 318 | 119 | 1 | 145*[activator] | 0 | 115* | 0 | 107 | 106 | 109 | 106 | 100
CCCn1c(SC(C(=O)Nc2cccc(OC)c2)c2ccccc2)nc2ccccc2c1=O (configuration not stated) | 98 | 64 | 98 | -2 | 96 | 0 | · | · | · | · | · | · | ·
CN(C)C(=O)CSc1nc2ccccc2c(=O)[nH]1 | 127 | 109 | 277*[activator] | 4 | 97 | 0 | 127* | 1 | 102 | 95 | 105 | 101 | 102
Oc1ccc(/C=C/c2cnccn2)cc1 | 99 | 97 | ? | · | 100 | · | · | · | · | · | · | · | ·
Cc1ccc(Cn2cnc3c(cnn3-c3ccc(F)cc3)c2=O)cc1 | 99 | 95 | 98 | 0 | 99 | 0 | · | · | · | · | · | · | ·
CCOC(=O)N1CCC(NC(=O)c2cccnc2SC)CC1 | · | · | · | -1 | · | 0 | · | 1 | 101 | 100 | 103 | 102 | 111
CCN(c1ccc(N=Cc2c(O)n(Cc3ccc(OC)cc3)c(=O)c3ccccc23)cc1)C(C)C | 124 | 120 | 163*[activator] | 7 | 103 | 5 | 124* | 2 | 116 | 309*[activator] | 194*[activator] | 221*[activator] | 473*[activator]
CN=CC1=C(O)CC(C)(C)CC1=O | 104 | 98 | 103 | 3 | 101 | 1 | · | · | · | · | · | · | ·
COC(=O)c1sc2nc(CN3CCOCC3)nc(N3CCOCC3)c2c1C | 112 | 111 | 106 | 3 | 101 | 0 | · | · | · | · | · | · | ·
Cc1nnc(SCC(=O)Nc2ccc3c(c2)OCO3)n(N)c1=O | 99 | 99 | 103 | 8 | 99 | 0 | · | · | · | · | · | · | ·
COc1ccc(N/N=C(/C(C)=O)N2CCCc3ccccc32)cc1 | 95 | 92 | ? | · | 98 | · | · | · | · | · | · | · | ·
Cc1ccc(OCCNS(=O)(=O)c2cccs2)cc1 | 159*[activator] | 157 | 154*[activator] | -1 | 126 | 0 | · | -2 | 96 | 96 | 91 | 93 | 81
Cn1c(SCC(=O)NCCN2C(=O)CSC2=O)nnc1-c1ccccc1 | 124 | 130 | 213*[activator] | 0 | 107 | · | 124* | -1 | 103 | 105 | 103 | 104 | 103
Cc1ccc(S(=O)(=O)N(Cc2cc3cc4c(cc3[nH]c2=O)OCCO4)CC2CCCO2)cc1 (configuration not stated) | 96 | 98 | 101 | 1 | 103 | 0 | · | · | · | · | · | · | ·
O=C1NC(=O)/C(=C/c2cccc(O)c2)N1 | · | · | · | · | · | · | · | -1 | 98 | 95 | 98 | 98 | 95
Cc1ccc2[nH]c(=O)c(COC(=O)c3cccs3)cc2c1 | 100 | 104 | 102 | 3 | 103 | 0 | · | · | · | · | · | · | ·
Cc1cc(NC(=O)CSc2nnc3c4c(C)c(C)sc4ncn23)no1 | 114 | 103 | 188*[activator] | 1 | 100 | 0 | 114* | 0 | 105 | 103 | 104 | 102 | 95
CN(C)C(=S)Nc1ccc2c(c1)OCCO2 | 40* | 46 | ? | · | 69 | · | · | 0 | 100 | 97 | 101 | 101 | 112
COc1ccccc1NC(=O)Cn1cnc2c(nnn2-c2ccc(C)cc2)c1=O | 104 | 98 | 154*[activator] | 5 | 99 | 0 | 104* | 0 | 100 | 104 | 99 | 100 | 96
CC(=O)C(=Cc1cn(-c2ccccc2)nc1-c1ccccc1)C(C)=O | 97 | 97 | ? | 11 | 97 | 1 | · | · | · | · | · | · | ·
COc1ccc(Cl)cc1S(=O)(=O)N1CCCC1 | · | · | · | 1 | · | 0 | · | 0 | 102 | 103 | 106 | 103 | 110
COc1ccc(C(CC(=O)O)NC(=O)c2ccccc2[N+](=O)[O-])cc1 (configuration not stated) | 106 | 100 | 105 | 1 | 104 | 1 | · | · | · | · | · | · | ·
Cc1csc(NC(=O)C2C3C=CC(C3)C2C(=O)O)n1 (configuration not stated) | -23* | -20* | -9.1* | -6 | 10* | -5 | · | -1 | 99 | 103 | 100 | 100 | 112
Fc1ccc(C(Nc2ccccn2)c2c[nH]c3ccccc23)cc1 (configuration not stated) | 125 | 156 | 133 | 1 | 141*[activator] | 0 | 125* | 0 | 104 | 103 | 102 | 103 | 111
Cc1ccc(S(=O)(=O)Nc2cc(C(=O)Nc3cc(C)cc(C)c3)ccc2Cl)cc1 | 98 | 91 | 99 | 11 | 96 | -1 | · | · | · | · | · | · | ·
c1ccc(-c2csc(Nc3ccc4c(c3)OCCO4)n2)cc1 | 91 | 92 | 50* | 6 | 55* | 0 | 91* | 1 | 107 | 109 | 106 | 104 | 115
